ChEMBL document CHEMBL1759885, “Syntheses of 1,2,3-triazolyl salicylamides with inhibitory activity on lipopolysaccharide-induced nitric oxide production” (Bioorg Med Chem Lett, 2011)
Calls of active or inactive are those of the source. No cut-off for these calls is given here.

How the values were obtained:
RAW264.7 [1] = experiment: Inhibition of LPS-induced nitric oxide production in mouse RAW264.7 cells at 20 uM after 20 hrs by Griess reaction; format: functional; conditions: RAW264.7, 20 h
How it was run: (§1)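 RAW 264.7 cells plated at 5 × 10⁵ cells/mL, grown 24 h, then given LPS (1 µg/mL) plus compound (DMSO vehicle, final ≤0.1%) for 20 h. Supernatant nitrite measured with Griess reagent (1% sulfanilamide in 5% H₃PO₄, 0.1% N-(1-naphthyl)ethylenediamine) at 540 nm against a NaNO₂ standard curve. %inhibition = [1 − sample NO/vehicle-control NO] × 100. IC50 by nonlinear regression.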

RAW264.7 [2] = experiment: Inhibition of LPS-induced nitric oxide production in mouse RAW264.7 cells after 20 hrs by Griess reaction; format: functional, cell-based; conditions: for IC50: RAW264.7, 20 h; how it was run: as §1
RAW264.7 [3] = experiment: Inhibition of LPS-induced iNOS mRNA expression in mouse RAW264.7 cells at 15 uM after 4 hrs by RT-PCR; format: functional, cell-based
How it was run: (§2)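 RAW 264.7 cells stimulated with LPS (1 µg/mL) with or without several compound concentrations. Total RNA collected at 4 h and analysed for iNOS mRNA by RT-PCR. Protein collected at 16 h and analysed for iNOS by western blot, with β-actin as reference.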

RAW264.7 [4] = experiment: Cytotoxicity against mouse RAW264.7 cells assessed as cell viability upto 15 uM after 24 hrs by MTT assay; format: cell-based; conditions: raw264.7, 24 h
How it was run: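 RAW 264.7 macrophages exposed to compound for 24 h, and viability then read by MTT assay.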

RAW264.7 [5] = experiment: Inhibition of LPS-induced iNOS mRNA expression in mouse RAW264.7 cells after 4 hrs by RT-PCR; format: functional, cell-based; how it was run: as §2
RAW264.7 [6] = experiment: Inhibition of LPS-induced iNOS protein expression in mouse RAW264.7 cells at 15 uM after 16 hrs by Western blot; format: functional, cell-based; how it was run: as §2
RAW264.7 [7] = experiment: Inhibition of LPS-induced iNOS protein expression in mouse RAW264.7 cells after 16 hrs by Western blot; format: functional, cell-based; how it was run: as §2

| SMILES | inhibition at 20 µM (RAW264.7 [1]) [%] | IC50 (RAW264.7 [2]) [µM] | other results |
| --- | --- | --- | --- |
| CCCNC(=O)c1ccc(-n2cc(-c3cc(C(F)(F)F)cc(C(F)(F)F)c3)nn2)cc1O | 0 | > 20 |  |
| O=C(c1ccc(-n2cc(-c3cccc(Cl)c3)nn2)cc1O)N1CCCCC1 | 0 | > 20 |  |
| CNC(=N)NCCC[C@H](N)C(=O)O [TILARGININE] |  | 19.9 |  |
| CCCCCCc1cn(-c2ccc(C(=O)NCCC)c(O)c2)nn1 | 11 | > 20 |  |
| O=C(c1cc(-n2cc(-c3cc(C(F)(F)F)cc(C(F)(F)F)c3)nn2)ccc1O)N1CCCCC1 | 94.1 | 12.8 | inhibition (RAW264.7 [3]): Active; Activity (RAW264.7 [4]): Non-toxic; inhibition (RAW264.7 [5]): Dose-dependent effect; inhibition (RAW264.7 [6]): Active; inhibition (RAW264.7 [7]): Dose-dependent effect; Activity (RAW264.7 [2]): Dose-dependent effect |
| O=C(c1cc(-n2cc(-c3ccccc3)nn2)ccc1O)N1CCCCC1 | 11.8 | > 20 |  |
| CCCNC(=O)c1ccc(-n2cc(-c3cccc(Cl)c3)nn2)cc1O | 0 | > 20 |  |
| CCCCCCc1cn(-c2ccc(C(=O)N3CCCCC3)c(O)c2)nn1 | 8.3 | > 20 |  |
| CCCNC(=O)c1ccc(-n2cc(-c3cc(F)cc(F)c3)nn2)cc1O | 0 | > 20 |  |
| CCCCCCc1cn(-c2ccc(O)c(C(=O)NCCC)c2)nn1 | 57.9 | 19.7 |  |
| O=C(c1ccc(-n2cc(-c3cc(C(F)(F)F)cc(C(F)(F)F)c3)nn2)cc1O)N1CCCCC1 | 0 | > 20 |  |
| CCCCCc1ccc(-c2cn(-c3ccc(O)c(C(=O)N4CCCCC4)c3)nn2)cc1 | 18.4 | > 20 |  |
| CCCNC(=O)c1cc(-n2cc(-c3cc(F)cc(F)c3)nn2)ccc1O | 0 | > 20 |  |
| CCCCCc1ccc(-c2cn(-c3ccc(C(=O)NCCC)c(O)c3)nn2)cc1 | 0 | > 20 |  |
| O=C(c1cc(-n2cc(-c3cc(F)cc(F)c3)nn2)ccc1O)N1CCCCC1 | 9.1 | > 20 |  |
| O=C(c1cc(-n2cc(-c3cccc(Cl)c3)nn2)ccc1O)N1CCCCC1 | 35.4 | > 20 |  |
| CCCNC(=O)c1cc(-n2cc(CCC(C)C)nn2)ccc1O | 22.6 | > 20 |  |
| O=C(c1ccc(-n2cc(-c3cc(F)cc(F)c3)nn2)cc1O)N1CCCCC1 | 0 | > 20 |  |
| O=C(c1ccc(-n2cc(-c3ccccc3)nn2)cc1O)N1CCCCC1 | 0 | > 20 |  |
| CCCNC(=O)c1cc(-n2cc(-c3cc(C(F)(F)F)cc(C(F)(F)F)c3)nn2)ccc1O | 1.8 | > 20 |  |
| CCCNC(=O)c1ccc(-n2cc(-c3ccccc3)nn2)cc1O | 1.1 | > 20 |  |
| CCCCCc1ccc(-c2cn(-c3ccc(O)c(C(=O)NCCC)c3)nn2)cc1 | 0 | > 20 |  |
| CC(C)CCc1cn(-c2ccc(O)c(C(=O)N3CCCCC3)c2)nn1 | 0.9 | > 20 |  |
| CCCNC(=O)c1ccc(-n2cc(CCC(C)C)nn2)cc1O | 7.3 | > 20 |  |
| CCCCCc1ccc(-c2cn(-c3ccc(C(=O)N4CCCCC4)c(O)c3)nn2)cc1 | 0 | > 20 |  |
| CC(C)CCc1cn(-c2ccc(C(=O)N3CCCCC3)c(O)c2)nn1 | 1.9 | > 20 |  |
| CCCNC(=O)c1cc(-n2cc(-c3ccccc3)nn2)ccc1O | 28.6 | > 20 |  |
| CCCNC(=O)c1cc(-n2cc(-c3cccc(Cl)c3)nn2)ccc1O | 33.8 | > 20 |  |
| CCCCCCc1cn(-c2ccc(O)c(C(=O)N3CCCCC3)c2)nn1 | 4.2 | > 20 |  |
